Results published in ChEMBL document CHEMBL4823320, “SAR of novel benzothiazoles targeting an allosteric pocket of DENV and ZIKV NS2B/NS3 proteases” (Bioorg Med Chem, 2021).

Assays:
Nonstructural protein 3 = Nonstructural protein 3 (Zika virus, UniProt A0A024AXB9); assay: Inhibition of ZIKV NS2B-NS3 protease expressed in Escherichia coli BL21(DE3) using Boc-Gly-Arg-Arg-AMC as substrate by FRET assay
Outline: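 His-tagged ZIKV NS2B/NS3 protease in 50 mM Tris pH 9.0, 20% glycerol, 1 mM CHAPS with 100 µM Boc-Gly-Arg-Arg-AMC. Dilution series 0.01–100 µM, read every 30 s for 10 min at 25 °C. IC50 from a four-parameter fit of hydrolysis rate; mean ± SD of ≥3 independent measurements.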

[1] = molecular target: Genome polyprotein (dengue virus type 2) (UniProt P29990); assay: Inhibition of DENV2 NS2B-NS3 protease expressed in Escherichia coli BL21(DE3) using Boc-Gly-Arg-Arg-AMC as substrate at 20 uM by FRET assay
Outline: (§1)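 His-tagged NS2B/NS3 protease, purified by Ni affinity and size exclusion, in 50 mM Tris pH 9.0, 20% glycerol, 1 mM CHAPS with 100 µM Boc-Gly-Arg-Arg-AMC. Fluorescence is read every 30 s for 10 min at 25 °C. Percent inhibition is at a single inhibitor concentration of 20, 100 or 200 µM; ≥3 independent measurements.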

[2] = molecular target: Nonstructural protein 3 (Zika virus) (UniProt A0A024AXB9); assay: Inhibition of ZIKV NS2B-NS3 protease expressed in Escherichia coli BL21(DE3) using Boc-Gly-Arg-Arg-AMC as substrate at 20 uM by FRET assay; outline: as §1
Chain of Nonstructural protein 3 (Zika virus) (A0A024AXB9 as listed by the source): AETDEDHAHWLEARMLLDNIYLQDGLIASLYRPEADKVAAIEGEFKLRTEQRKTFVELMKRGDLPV

Genome polyprotein = Genome polyprotein (dengue virus type 2, UniProt P29990); assay: Inhibition of DENV2 NS2B-NS3 protease expressed in Escherichia coli BL21(DE3) using Boc-Gly-Arg-Arg-AMC as substrate by FRET assay
Outline: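 Recombinant His-tagged NS2B/NS3 protease, expressed in E. coli BL21-Gold (DE3) (1 mM IPTG, 20 °C, 16 h) and purified by Ni affinity and size exclusion. Assayed in 50 mM Tris pH 9.0, 20% glycerol, 1 mM Chaps, with 100 μM Boc-Gly-Arg-Arg-AMC. Fluorescence read every 30 s for 10 min at 25 °C; inhibitor 0.01–100 μM. IC50 from a four-parameter fit of hydrolysis rate; ≥3 independent experiments.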

Chain of Nonstructural protein 3 (A0A024AXB9 whole entry): as the sequence (A0A024AXB9 as listed by the source) above

SMILES	IC50 (Nonstructural protein 3) [µM]	inhibition [1] [%]	inhibition [2] [%]	IC50 (Genome polyprotein) [µM]
Cc1ccc(S(=O)(=O)N[C@@H](C)C(=O)Nc2nc3cc(O)c(O)cc3s2)cc1	6.48	39		
CC[C@H](C)[C@H](NS(=O)(=O)c1ccc(C)cc1)C(=O)Nc1nc2cc(O)c(O)cc2s1	5.35	33		
Cc1ccc(S(=O)(=O)NC(CSCc2ccccc2)C(=O)Nc2nc3cc(O)c(O)cc3s2)cc1 (single isomer, unassigned)	2.13	57		
O=C(Nc1ccccc1)[C@@H]1CCCN1C(=O)c1cc2cc(O)c(O)cc2[nH]1		36	44	
O=C(Nc1ccccc1)[C@@H]1CCCN1C(=O)c1cc2c(O)cc(O)cc2o1	20.1			27.7
O=C(Nc1ccccc1)[C@@H]1CCCN1C(=O)c1cc2cc(O)c(O)cc2s1	3.43			4.01
O=C(CCNC(=O)c1ccccc1)Nc1nc2cc(O)c(O)cc2s1		23	38	
O=C(Nc1nc2cc(O)c(O)cc2s1)C(c1ccc(O)cc1)c1ccc(O)cc1		45	54	
O=C(Nc1ccccc1)c1cc2cc(O)c(O)cc2s1	1.59			2.73
O=C(Nc1nc2cc(O)c(O)cc2s1)c1ccc(Cl)cc1	6.66			5.97
Cc1ccc(S(=O)(=O)N[C@H](C(=O)Nc2nc3cc(O)c(O)cc3s2)C(C)(C)C)cc1	5.74	44		
CCN(CC)C(=O)C[C@H](NC(=O)c1ccccc1)C(=O)Nc1nc2cc(O)c(O)cc2s1		16	13	
O=C(Nc1nc2cc(O)c(O)cc2s1)C(c1ccc(Cl)cc1)c1ccc(Cl)cc1	0.96	58		
O=C(CN(C(=O)c1ccccc1)c1ccccc1)Nc1nc2cc(O)c(O)cc2s1	2.07	56		
O=C(C[C@H](NC(=O)c1ccccc1)C(=O)Nc1nc2cc(O)c(O)cc2s1)Nc1ccccc1	5.48			9.95
O=C(Nc1ccccc1)[C@@H]1CCCN1C(=O)c1ccc2cc(O)c(O)cc2c1		9	42	
O=C(Nc1ccc(I)cc1)c1nc2cc(O)c(O)cc2s1	1.3			2.48
O=C(Nc1ccccc1)c1cnc2cc(O)c(O)cc2c1	6.38			3.63
O=C(Nc1nc2cc(O)c(O)cc2s1)c1ccc(-c2ccccc2)cc1	1.22			7.8
O=C(Nc1ccccc1)[C@@H]1CCCN1C(=O)c1cnc2cc(O)c(O)cc2c1		23	44	
O=C(Nc1ccccc1)c1cc2cc(O)c(O)cc2[nH]1	3.44			6.9
O=C(Nc1nc2cc(O)c(O)cc2s1)c1ccc(Cl)c(Cl)c1			39	4.86
Cc1ccc(C(=O)Nc2nc3cc(O)c(O)cc3s2)cc1	15.4			6.39
O=[N+]([O-])c1ccc2nc(NC(=S)Nc3ccc(I)cc3)sc2c1	6.51			11.2
Cc1ccc(S(=O)(=O)N[C@@H](Cc2ccccc2)C(=O)Nc2nc3cc(O)c(O)cc3s2)cc1	3.66	33		
Cc1ccc(S(=O)(=O)N[C@H](C)C(=O)Nc2nc3cc(O)c(O)cc3s2)cc1		14	26	
O=C(O)C[C@H](NC(=O)c1ccccc1)C(=O)Nc1nc2cc(O)c(O)cc2s1		32	45	
O=C(Nc1nc2ccc([N+](=O)[O-])cc2s1)c1ccc(I)cc1		36	49	
O=C(N[C@@H](Cc1ccc(O)cc1)C(=O)Nc1nc2cc(O)c(O)cc2s1)c1ccccc1	4.59	63		
O=C(Nc1ccccc1)[C@@H]1CCCN1C(=O)c1nc2cc(O)c(O)cc2s1	4			11.6
